Reference: ChEMBL document CHEMBL4316610, “Synthesis and Biological Studies of (+)-Liquiditerpenoic Acid A (Abietopinoic Acid) and Representative Analogues: SAR Studies” (J Nat Prod, 2019)
Calls of active or inactive are those of the source. The calls are words filed in the database; no cut-off is given here.

Experiments:
[1] = target: T1, GABA-A receptor; alpha-1/beta-2/gamma-2 (Homo sapiens) (UniProt P14867+P47870+P18507); assay: Modulation of recombinant wild type GABAA receptor alpha1beta2gamma2S (unknown origin) expressed in Xenopus laevis oocytes assessed as increase in GABA-evoked chloride current at 100 uM at -70 mV holding potential by two-microelectrode voltage clamp assay relative to control; format: cell-based
How it was run: (§1)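 Two-microelectrode voltage clamp at -70 mV on Xenopus laevis oocytes expressing α1β2γ2S GABA-A receptors. GABA EC5 (4-5 μM), set individually for each oocyte, applied for 20 s alone, then co-applied with compound at 10 or 100 μM. Potentiation of GABA-evoked current is reported. Dehydroabietic acid served as positive control. Mean ± SEM from at least three oocytes and two oocyte batches.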

[2] = target: T1, GABA-A receptor; alpha-1/beta-2/gamma-2 (Homo sapiens); assay: Modulation of recombinant wild type GABAA receptor alpha1beta2gamma2S (unknown origin) expressed in Xenopus laevis oocytes assessed as increase in GABA-evoked chloride current at 10 uM at -70 mV holding potential by two-microelectrode voltage clamp assay relative to control; format: cell-based; how it was run: as §1
[3] = Cytotoxicity against mouse J774 cells assessed as reduction in cell viability after 48 hrs by resazurin dye-based fluorometric analysis
How it was run: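 The CC50 is taken as the concentration giving a 50% reduction in cell viability of treated cultures compared with untreated cells.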

[4] = Selectivity index, ratio of CC50 for mouse J774 cells to IC50 for Leishmania amazonensis MHOM/Br/79/Mari promastigotes; format: toxicity; conditions: read-out: Ratio CC50/IC50
[5] = Selectivity index, ratio of CC50 for mouse J774 cells to IC50 for Leishmania donovani MHOM/IN/80/DD8 promastigotes; format: toxicity; conditions: read-out: Ratio CC50/IC50
[6] = Selectivity index, ratio of CC50 for mouse J774 cells to IC50 for Leishmania guyanensis 141/93 promastigotes; format: toxicity; conditions: read-out: Ratio CC50/IC50
[7] = Selectivity index, ratio of CC50 for mouse J774 cells to IC50 for Leishmania infantum MCAN/ES/96/BCN150 promastigotes; format: toxicity; conditions: read-out: Ratio CC50/IC50
Leishmania infantum = assay: Antileishmanial activity against Leishmania infantum MCAN/ES/96/BCN150 promastigotes after 48 hrs by resazurin dye-based fluorometric analysis; format: functional, organism-based
How it was run: (§2)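 The IC50 is taken as the compound concentration giving a 50% reduction in parasites, reported with SD.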

SW1573 [8] = assay: Antiproliferative activity against human SW1573 cells after 48 hrs by SRB assay; format: functional; conditions: SW1573, 48 h
T47D [9] = assay: Antiproliferative activity against human T47D cells after 48 hrs by SRB assay; format: functional
WiDr [10] = assay: Antiproliferative activity against human WiDr cells after 48 hrs by SRB assay; format: functional
A549 [11] = assay: Antiproliferative activity against human A549 cells after 48 hrs by SRB assay; format: functional; conditions: A549, 48 h
HBL-100 [12] = assay: Antiproliferative activity against human HBL100 cells after 48 hrs by SRB assay; format: functional; conditions: HBL-100, 48 h
HeLa [13] = assay: Antiproliferative activity against human HeLa cells after 48 hrs by SRB assay; format: functional
Leishmania donovani = assay: Antileishmanial activity against Leishmania donovani MHOM/IN/80/DD8 promastigotes after 48 hrs by resazurin dye-based fluorometric analysis; format: functional, organism-based; how it was run: as §2
Leishmania amazonensis = assay: Antileishmanial activity against Leishmania amazonensis MHOM/Br/79/Mari promastigotes after 48 hrs by resazurin dye-based fluorometric analysis; format: functional, organism-based; how it was run: as §2
Leishmania guyanensis = assay: Antileishmanial activity against Leishmania guyanensis 141/93 promastigotes after 48 hrs by resazurin dye-based fluorometric analysis; format: functional, organism-based; how it was run: as §2
[14] = Antiproliferative activity against mouse leukemia cells overexpressing BCR/ABL after 72 hrs by CellTiter-Glo luminescent cell viability assay; format: functional, cell-based
NALM-6 [15] = assay: Antiproliferative activity against human NALM6 cells after 72 hrs by CellTiter-Glo luminescent cell viability assay; format: functional, cell-based; conditions: NALM-6, 72 h
T47D [16] = assay: Antiproliferative activity against human T47D cells; format: functional
A549 [17] = assay: Antiproliferative activity against human A549 cells; format: functional
WiDr [18] = assay: Antiproliferative activity against human WiDr cells; format: functional
HBL-100 [19] = assay: Antiproliferative activity against human HBL100 cells; format: functional
HeLa [20] = assay: Antiproliferative activity against human HeLa cells; format: functional
SW1573 [21] = assay: Antiproliferative activity against human SW1573 cells; format: functional
NALM-6 [22] = assay: Cell cycle arrest in human NALM6 cells assessed as accumulation at G0/G1 phase at 10 uM after 24 hrs by propidium iodide staining-based flow cytometric analysis; format: functional
How it was run: (§3)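 Phosphatidylserine exposure read by Annexin V-FITC/propidium iodide flow cytometry; DNA content by PI staining for cell-cycle distribution.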

KOPN-8 [23] = assay: Induction of apoptosis in human KOPN8 cells assessed as late apoptotic cells at 20 uM after 32 hrs by Annexin V-FITC/propidium iodide staining-based flow cytometric analysis relative to control; format: functional
NALM-6 [24] = assay: Cell cycle arrest in human NALM6 cells assessed as accumulation at G2/M phase at 10 uM after 24 hrs by propidium iodide staining-based flow cytometric analysis; format: functional; how it was run: as §3
SUP-B15 = assay: Antiproliferative activity against human SUP-B15 cells after 72 hrs by CellTiter-Glo luminescent cell viability assay; format: functional, cell-based; conditions: SUP-B15, 72 h
KOPN-8 [25] = assay: Antiproliferative activity against human KOPN8 cells after 72 hrs by CellTiter-Glo luminescent cell viability assay; format: functional, cell-based; conditions: KOPN-8, 72 h
BJ = assay: Antiproliferative activity against human BJ cells after 72 hrs by CellTiter-Glo luminescent cell viability assay; format: ADME, cell-based
UoC-B1 = assay: Antiproliferative activity against human UOCB1 cells after 72 hrs by CellTiter-Glo luminescent cell viability assay; format: functional, cell-based; conditions: UoC-B1, 72 h
NALM-6 [26] = assay: Induction of apoptosis in human NALM6 cells at 10 uM after 24 hrs by Annexin V-FITC/propidium iodide staining-based flow cytometric analysis; format: functional, cell-based; how it was run: as §3
[27] = Leishmania infantum, MCAN/ES/96/BCN150, 48 h, read-out: IC50
[28] = Leishmania donovani, MHOM/IN/80/DD8, 48 h, read-out: IC50
[29] = Leishmania donovani, MHOM/IN/80/DD8, 48 h, read-out: log(1/IC50) (converted)
[30] = Leishmania amazonensis, MHOM/Br/79/Mari, 48 h, read-out: IC50
[31] = Leishmania guyanensis, 141/93, 48 h, read-out: IC50

Structure (SMILES)	Activity [1]	Activity [2]	CC50 at 48 h [3]	selectivity ratio [4]	selectivity ratio [5]	selectivity ratio [6]	selectivity ratio [7]	IC50 (Leishmania infantum; [27])	IC50 (Leishmania donovani; [28])	IC50 (Leishmania donovani; [29])	IC50 (Leishmania amazonensis; [30])	IC50 (Leishmania guyanensis; [31])	other results
COC(=O)[C@]1(C)CCC[C@]2(C)c3cc(O)c(C(C)C)cc3C(=O)C[C@@H]12	242%	37.4%	154 µM										
CCCCCCCCCCCCCCCCOP(=O)([O-])OCC[N+](C)(C)C [MILTEFOSINE]				2.9	909	7.5	40.1						
COC(=O)[C@]1(C)CCC[C@]2(C)c3cc(O)c(C(C)C)cc3CC[C@@H]12	378%	23.7%	34.2 µM	8.7	3.7	5.8	6.8	5 µM	9.21 µM	9.21 µM	3.9 µM	5.9 µM	GI50 (SW1573 [8]): 11 µM; GI50 (T47D [9]): 19 µM; GI50 (WiDr [10]): 23 µM; GI50 (A549 [11]): 9.4 µM; GI50 (HBL-100 [12]): 9.7 µM; GI50 (HeLa [13]): 5.8 µM
CN[C@@H]1C[C@H]2O[C@@](C)([C@@H]1OC)n1c3ccccc3c3c4c(c5c6ccccc6n2c5c31)C(=O)NC4 [STAUROSPORINE]													EC50 [14]: 0.35 µM; EC50 (NALM-6 [15]): 1.4 µM
COc1cc([C@@H]2c3cc4c(cc3[C@@H](O[C@@H]3O[C@@H]5CO[C@@H](C)O[C@H]5[C@H](O)[C@H]3O)[C@H]3COC(=O)[C@H]23)OCO4)cc(OC)c1O [ETOPOSIDE]													GI50 (SW1573 [8]): 15 µM; GI50 (T47D [9]): 22 µM; GI50 (WiDr [10]): 23 µM; GI50 (A549 [11]): 1.5 µM; GI50 (HBL-100 [12]): 1.4 µM; GI50 (HeLa [13]): 3.3 µM
COC(=O)[C@]1(C)CCC[C@]2(C)c3ccc(C(C)C)cc3CC[C@@H]12 [METHYL DEHYDROABIETATE]													GI50 (T47D [16]): 16 µM; GI50 (A549 [17]): 15 µM; GI50 (WiDr [18]): 10 µM; GI50 (HBL-100 [19]): 19 µM; GI50 (HeLa [20]): 15 µM; GI50 (SW1573 [21]): 22 µM
CC(C)c1cc2c(cc1O)[C@@]1(C)CCC[C@@](C)(CO)[C@@H]1CC2=O	-30.3%	4.5%	14.4 µM	1.4	0.7	0.9	1.5	9.7 µM	19.7 µM	19.7 µM	10.2 µM	16.5 µM	
CC(C)c1cc2c(cc1O)[C@@]1(C)CCC[C@@](C)(CO)[C@@H]1CC2 [18-HYDROXYFERRUGINOL]	154%	29.3%	23.4 µM	3	1.7	1.9	33.4	0.7 µM	13.9 µM	13.9 µM	7.7 µM	12.5 µM	
COC(=O)[C@]1(C)CCC[C@]2(C)c3cc(OC(C)=O)c(C(C)C)cc3CC[C@@H]12	26.3%	5.1%	26.5 µM	8.2	3.3	4.8	20.4	1.3 µM	8.1 µM	8.12 µM	3.2 µM	5.5 µM	EC50 [14]: 14.3 µM; GI50 (SW1573 [8]): 12 µM; Activity (NALM-6 [22]): Active; EC50 (NALM-6 [15]): 8.8 µM; Activity (KOPN-8 [23]): >85%; GI50 (T47D [9]): 14 µM; Activity (NALM-6 [24]): Active; EC50 (SUP-B15): 20.2 µM; EC50 (KOPN-8 [25]): 21 µM; GI50 (WiDr [10]): 16 µM; GI50 (A549 [11]): 11 µM; EC50 (BJ): Non-Toxic; GI50 (HBL-100 [12]): 15 µM; EC50 (UoC-B1): > 40 µM; GI50 (HeLa [13]): 4.4 µM; Activity (NALM-6 [26]): inactive
CC(C)c1cc2c(cc1O)[C@@]1(C)CCC[C@@](C)(C(=O)O)[C@@H]1CC2	12.1%	8.9%	85.8 µM	1.6	1.5	1.2	2	43.6 µM	58.1 µM	58.1 µM	54.1 µM	71.4 µM	
CC(C)c1cc2c(cc1O)[C@@]1(C)CCC[C@@](C)(C(=O)O)[C@@H]1CC2=O	-21.1%	-2%	219 µM										IC50 (Leishmania infantum): Not Active; IC50 (Leishmania donovani): Not Active; IC50 (Leishmania amazonensis): Not Active; IC50 (Leishmania guyanensis): Not Active
